Measurements: PMC6447837 (Cancer Science, 2019)

Key:
[1] = target: Yes (Homo sapiens, UniProt P07947); assay: Radiometric kinase IC50 assay; type: biochemical
[2] = target: Lyn (Homo sapiens, UniProt P07948); assay: Radiometric kinase IC50 assay; type: biochemical
[3] = target: Lck (Homo sapiens, UniProt P06239); assay: Radiometric kinase IC50 assay; type: biochemical
[4] = tested on: Bxpc‐3; assay: MTT antiviability assay; type: cell-based; conditions: Homo sapiens, BXPC-3, 72 h
[5] = tested on: PANC‐1; assay: MTT antiviability assay; type: cell-based; conditions: Homo sapiens, PANC-1, 72 h
[6] = tested on: CFPAC; assay: MTT antiviability assay; type: cell-based; conditions: Homo sapiens, 72 h
[7] = tested on: HPAF‐II; assay: MTT antiviability assay; type: cell-based; conditions: Homo sapiens, 72 h
[8] = tested on: FOSL1; assay: Western blot, FOSL1 expression in intact cells; type: cell-based, human; conditions: 12 hours
[9] = tested on: AKT; assay: Western blot, AKT phosphorylation; type: cell-based, human; conditions: Aspc‐1 and Bxpc‐3 cells, 12 hours
How it was run: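 Aspc-1 and Bxpc-3 cells were grown overnight in complete medium and treated with test compound for 12 h. Cells were lysed in RIPA buffer and protein was quantified. Lysates were run on SDS-PAGE and transferred to PVDF, then blocked 2 h in TBS-T with 5% non-fat milk. Blots were probed for pAKT Ser473, pERK Thr202/Tyr204, pSTAT3 Tyr705, the matching total proteins and β-actin. Detection was by enhanced chemiluminescence.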

[10] = tested on: Aspc‐1 xenograft; assay: Subcutaneous xenograft model; type: in vivo, NOD‐SCID mice; conditions: Aspc‐1 model
How it was run: (§1)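 Female NOD‑SCID mice bearing s.c. right‑flank tumors (5 × 10⁶–1 × 10⁷ cells injected) were randomized at 100–200 mm³ (6–7 per group). They received test compound in 25% PEG400/5% DMSO/water by oral gavage once daily for 18 days, or vehicle. Tumors were measured by caliper every 3 days, with volume = length × width² × 0.5.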

[11] = tested on: Bxpc‐3 xenograft; assay: Subcutaneous xenograft model; type: in vivo, NOD‐SCID mice; conditions: Bxpc‐3 model
How it was run: as §1

[12] = Body weight during treatment in xenograft models; type: in vivo, NOD‐SCID mice; conditions: Aspc‐1 and Bxpc‐3 xenograft models; 20 or 40 mg/kg/d p.o., 18 days
How it was run: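 Six‑week‑old female NOD‑SCID mice received 5 × 10⁶–1 × 10⁷ cells s.c. in the right flank and were grouped (6 per group) at about 200 mm³. Test compound in 25% (v/v) PEG400 plus 5% DMSO in deionized water was given by oral gavage once daily for 18 days, alongside vehicle controls. Mean body weight with SD was recorded.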

[13] = tested on: STAT3; assay: Immunohistochemistry of xenograft tumor tissues; type: in vivo, NOD‐SCID mice; conditions: Aspc‐1 and Bxpc‐3 models; LY‐1816 and dasatinib 40 mg/kg/d p.o., gemcitabine 80 mg/kg/wk; IHC
How it was run: (§2)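 Six-week-old female NOD-SCID mice received 5 × 10⁶ to 1 × 10⁷ cells s.c. in the right flank. Treatment began at about 200 mm³. Test compound (40 mg/kg/d) was given once daily by oral gavage in 25% PEG400 plus 5% DMSO in water. Tumors were resected at the end of dosing. Frozen sections were immunostained and imaged by light microscopy.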

[14] = tested on: FOSL1; assay: Immunohistochemistry of xenograft tumor tissues; type: in vivo, NOD‐SCID mice; conditions: Aspc‐1 and Bxpc‐3 models; LY‐1816 and dasatinib 40 mg/kg/d p.o., gemcitabine 80 mg/kg/wk; IHC
How it was run: as §2

[15] = tested on: Aspc‐1 cells; assay: Wound healing assay; type: cell-based, human; conditions: 18 hours
[16] = tested on: Bxpc‐3 cells; assay: Wound healing assay; type: cell-based, human; conditions: 18 hours
[17] = tested on: Aspc‐1 cells; assay: Transwell invasion assay; type: cell-based, human
How it was run: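 Inserts were precoated with polymerized collagen type I. Cells were seeded on the insert bottom in serum‑free medium with serial dilutions of test compound or vehicle, with 10% FBS medium in the lower chamber. After one day, cells were stained with calcein‑AM and optical sections taken at 10‑μm intervals. Invasion was scored as cells moving >20 μm into collagen; n = 3, mean with SD.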

[18] = tested on: BT474; conditions: BT474, Breast cancer; ref Zhang et al (2016) 35; cited from earlier work
[19] = tested on: MDA‐MB‐415; conditions: MDA‐MB‐415, Breast cancer; ref Zhang et al (2016) 35; cited from earlier work
[20] = tested on: ZR‐75‐1; conditions: ZR‐75‐1, Breast cancer; ref Zhang et al (2016) 35; cited from earlier work
[21] = tested on: HT29; conditions: HT29, Colorectal carcinoma; mean ± SD; ref Zhang et al (2016) 35; cited from earlier work
[22] = tested on: HepG2; conditions: HepG2, Hepatocarcinoma; ref Zhang et al (2016) 35; cited from earlier work
[23] = tested on: SMMC7721; conditions: SMMC7721, Hepatocarcinoma; ref Zhang et al (2016) 35; cited from earlier work
[24] = tested on: MV4‐11; conditions: MV4‐11, Leukemia; mean ± SD; ref Zhang et al (2016) 35; cited from earlier work
[25] = tested on: HL‐60; conditions: HL‐60, Acute myeloid leukemia; mean ± SD; ref Zhang et al (2016) 35; cited from earlier work
[26] = tested on: L929; conditions: L929, Mouse fibroblast (normal cell line); ref Zhang et al (2016) 35; cited from earlier work
[27] = tested on: LO2; conditions: LO2, Human hepatic cells (normal cell line); ref Zhang et al (2016) 35; cited from earlier work
[28] = 40 mg/kg daily, orally, 18 days
[29] = LY‐1816 20 or 40 mg/kg/d p.o., dasatinib 40 mg/kg/d p.o., gemcitabine 80 mg/kg once a week

Lck, sequence (P06239 whole entry): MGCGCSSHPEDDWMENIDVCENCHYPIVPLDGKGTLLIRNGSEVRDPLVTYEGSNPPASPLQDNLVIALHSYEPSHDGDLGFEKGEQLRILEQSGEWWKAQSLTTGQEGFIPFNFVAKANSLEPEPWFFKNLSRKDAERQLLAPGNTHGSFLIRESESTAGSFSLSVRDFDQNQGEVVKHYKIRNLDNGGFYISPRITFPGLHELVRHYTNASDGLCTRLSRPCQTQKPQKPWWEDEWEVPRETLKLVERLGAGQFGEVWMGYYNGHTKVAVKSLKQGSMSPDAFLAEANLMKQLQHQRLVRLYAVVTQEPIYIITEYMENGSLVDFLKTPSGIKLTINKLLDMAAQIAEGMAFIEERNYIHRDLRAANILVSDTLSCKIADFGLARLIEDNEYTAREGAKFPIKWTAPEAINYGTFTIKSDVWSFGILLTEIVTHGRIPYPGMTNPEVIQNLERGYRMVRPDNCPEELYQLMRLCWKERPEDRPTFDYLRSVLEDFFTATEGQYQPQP
Lyn, sequence (P07948 whole entry): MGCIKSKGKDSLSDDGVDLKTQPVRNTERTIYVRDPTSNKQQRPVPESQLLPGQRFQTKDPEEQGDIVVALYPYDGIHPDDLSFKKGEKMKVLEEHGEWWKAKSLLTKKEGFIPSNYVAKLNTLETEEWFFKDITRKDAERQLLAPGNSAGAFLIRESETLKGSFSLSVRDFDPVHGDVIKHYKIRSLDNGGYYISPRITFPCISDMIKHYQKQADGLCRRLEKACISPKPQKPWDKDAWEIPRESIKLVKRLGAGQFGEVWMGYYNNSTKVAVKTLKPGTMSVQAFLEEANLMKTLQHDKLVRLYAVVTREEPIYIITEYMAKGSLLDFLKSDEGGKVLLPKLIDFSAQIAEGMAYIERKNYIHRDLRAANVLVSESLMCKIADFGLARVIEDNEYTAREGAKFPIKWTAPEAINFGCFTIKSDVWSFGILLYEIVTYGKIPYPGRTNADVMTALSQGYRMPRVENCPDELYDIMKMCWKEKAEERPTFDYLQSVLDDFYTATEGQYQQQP
Yes, sequence (P07947 whole entry): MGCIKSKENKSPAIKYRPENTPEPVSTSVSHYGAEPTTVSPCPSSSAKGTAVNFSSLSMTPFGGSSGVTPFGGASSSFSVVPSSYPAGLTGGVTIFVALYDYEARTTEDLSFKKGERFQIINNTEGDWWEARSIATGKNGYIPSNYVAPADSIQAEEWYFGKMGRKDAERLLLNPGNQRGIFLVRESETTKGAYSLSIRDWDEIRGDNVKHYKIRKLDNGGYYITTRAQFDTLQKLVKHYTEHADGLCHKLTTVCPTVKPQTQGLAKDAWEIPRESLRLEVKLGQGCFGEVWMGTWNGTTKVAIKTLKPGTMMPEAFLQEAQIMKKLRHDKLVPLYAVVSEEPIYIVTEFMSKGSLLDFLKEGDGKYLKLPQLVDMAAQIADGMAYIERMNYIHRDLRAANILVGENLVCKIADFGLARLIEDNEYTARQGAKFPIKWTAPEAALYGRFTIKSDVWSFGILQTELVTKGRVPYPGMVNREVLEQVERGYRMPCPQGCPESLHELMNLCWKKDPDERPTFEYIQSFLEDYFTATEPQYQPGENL

Structure (SMILES): Cc1ccc(NC(=O)c2ccc(C)c(C(F)(F)F)c2)cc1C#Cc1nn(C2CCC(O)CC2)c2ncnc(N)c12 (stereo not drawn) [LY‐1816, N‐(3‐((4‐amino‐1‐(4‐hydroxycyclohexyl)‐1H‐pyrazolo[3,4‐d]pyrimidin‐3‐yl)ethynyl)‐4‐methylphenyl)‐4‐methyl‐3‐(trifluoromethyl)benzamide]
- IC50 [1]: 1 nM
- IC50 [2]: 4 nM
- IC50 [3]: 14 nM
- IC50 [4]: 58 ± 11 nM
- IC50 [5]: 123 ± 15 nM
- IC50 [6]: 96 ± 60 nM
- IC50 [7]: 215 ± 31 nM
- FOSL1 expression ([8]; 10 PDAC cell lines): downregulated the FOSL1 expression
- FOSL1 expression ([8]; HT29 and HCT116 cells): relatively weak potency
- phosphorylation of AKT [9]: very weak or no impact on the phosphorylation of ERK and AKT
- tumor‐inhibition rate [10, 28]: > 90%
- antitumor activity [10, 29]: dose‐dependent tumor inhibitory activities
- tumor‐inhibition rate [11, 28]: > 90%
- antitumor activity [11, 29]: dose‐dependent tumor inhibitory activities
- body weight [12]: no significant decrease in body weight
- phosphorylation of STAT3 in tumor tissues [13]: evidently reduced the phosphorylation of Src and STAT3
- expression of FOSL1 in tumor tissues [14]: evidently reduced
- cell migration [15]: dose‐dependently reduced cell migration
- cell migration [16]: dose‐dependently reduced cell migration
- cell invasion [17]: significantly suppressed the invasion
- IC50 [18]: > 10 µM
- IC50 [19]: ~10 µM
- IC50 [20]: ~10 µM
- IC50 [21]: 231 ± 12 nM
- IC50 [22]: > 10 µM
- IC50 [23]: > 10 µM
- IC50 [24]: 138 ± 15 nM
- IC50 [25]: 31 ± 12 nM
- IC50 [26]: > 10 µM
- IC50 [27]: > 10 µM
